One experiment addresses D(1A) dopamine receptor (Rattus norvegicus, UniProt P18901). The experiment can be described thus: Displacement of [3H]SCH23390 from dopamine D1 receptor in Wistar rat striatal membrane by liquid scintillation counting. The experiment is classed as cell membranes, Striatum. The gist of the method:
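Female Wistar rat striatum homogenized in 50 mM Tris-HCl pH 7.4, then washed twice at 49,000g. Membranes were resuspended in Tris-ions buffer (NaCl, CaCl2, KCl, MgCl2, 0.1% ascorbate). [3H]-SCH23390 displacement was read by filtration and scintillation counting. Ki was derived using KD 0.36 nM; 3–6 independent runs in duplicate, mean SEM.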
(In general: Loss of bound radioactivity is the signal in a displacement assay; it reports binding, not function.)

In another experiment the target is D(2) dopamine receptor (Rattus norvegicus, UniProt P61169). The experiment can be described thus: Displacement of [3H]raclopride from dopamine D2 receptor in Wistar rat striatal membrane by liquid scintillation counting. The format is cell membranes, Striatum. The gist of the method: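 Striata from female Wistar rats (200–220 g) were homogenized in 50 mM Tris-HCl (pH 7.4) and centrifuged twice at 49,000g for 15 min at 4 °C. Membranes were resuspended in Tris buffer containing 120 mM NaCl, 2 mM CaCl₂, 5 mM KCl, 1 mM MgCl₂ and 0.1% ascorbic acid (pH 7.4). Samples were filtered, washed with cold buffer and counted by scintillation. Ki was derived using a [³H]raclopride KD of 1,25 nM, from 3–6 determinations run in duplicate.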
D(2) dopamine receptor, sequence (P61169 whole entry): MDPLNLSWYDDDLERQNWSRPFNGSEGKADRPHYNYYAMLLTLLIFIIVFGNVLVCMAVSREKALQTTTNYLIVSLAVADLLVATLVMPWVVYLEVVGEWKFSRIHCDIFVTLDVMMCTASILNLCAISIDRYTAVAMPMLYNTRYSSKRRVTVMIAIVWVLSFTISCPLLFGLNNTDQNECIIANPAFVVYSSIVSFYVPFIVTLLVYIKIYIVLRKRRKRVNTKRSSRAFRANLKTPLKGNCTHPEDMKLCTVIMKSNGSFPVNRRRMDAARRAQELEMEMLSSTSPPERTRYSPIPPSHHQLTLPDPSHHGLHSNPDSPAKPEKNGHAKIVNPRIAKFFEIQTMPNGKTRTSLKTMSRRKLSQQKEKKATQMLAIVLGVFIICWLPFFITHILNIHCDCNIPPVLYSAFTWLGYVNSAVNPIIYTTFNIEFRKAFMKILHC

The species named for a further experiment is Rattus norvegicus. The experiment is described as follows: Selectivity for Wistar rat dopamine D2 receptor over Wistar rat dopamine D1 receptor.
The target of experiment [1] is Sodium-dependent dopamine transporter (Rattus norvegicus) (UniProt P23977). The experiment is described as follows: Inhibition of DAT in Wistar rat striatal synaptosomes at 100 uM by [3H]dopamine uptake assay. The format is subcellular. Particulars: Brain. The gist of the method:
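Synaptosomes were prepared from female Wistar rat striatum at 0–4 °C. Tissue was homogenized in 0.32 M sucrose, spun twice at 1000g for 10 min, and the pooled supernatants were spun at 16,000g for 30 min. The pellet was taken up in Krebs medium (pH 7.6, with glucose). Samples were preincubated for 10 min at 37 °C with pargyline, then given 0.5 nM final [³H]dopamine for 10 min. Uptake was stopped by ice-cold dilution and rapid fiberglass filtration.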

Consider eight molecules from ChEMBL document CHEMBL1154100, “Tetrahydroisoquinolines as dopaminergic ligands: 1-Butyl-7-chloro-6-hydroxy-tetrahydroisoquinoline, a new compound with antidepressant-like activity in mice” (Bioorg Med Chem, 2009).

Activity calls are given as the source filed them. No cut-off for these calls is given here.

D(1A) dopamine receptor, sequence (P18901 whole entry): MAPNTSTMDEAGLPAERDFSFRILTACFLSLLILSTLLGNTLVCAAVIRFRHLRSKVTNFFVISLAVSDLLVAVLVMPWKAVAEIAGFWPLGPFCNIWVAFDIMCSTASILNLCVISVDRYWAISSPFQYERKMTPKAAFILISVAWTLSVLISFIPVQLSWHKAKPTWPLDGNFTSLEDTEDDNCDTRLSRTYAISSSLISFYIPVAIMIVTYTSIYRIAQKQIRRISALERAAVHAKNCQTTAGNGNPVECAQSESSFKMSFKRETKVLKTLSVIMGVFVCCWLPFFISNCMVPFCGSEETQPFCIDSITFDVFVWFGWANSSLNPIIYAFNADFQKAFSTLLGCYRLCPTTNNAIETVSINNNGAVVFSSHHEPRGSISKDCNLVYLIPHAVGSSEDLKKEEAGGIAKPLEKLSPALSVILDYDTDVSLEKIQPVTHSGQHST
Sodium-dependent dopamine transporter (Rattus norvegicus), sequence (P23977 whole entry): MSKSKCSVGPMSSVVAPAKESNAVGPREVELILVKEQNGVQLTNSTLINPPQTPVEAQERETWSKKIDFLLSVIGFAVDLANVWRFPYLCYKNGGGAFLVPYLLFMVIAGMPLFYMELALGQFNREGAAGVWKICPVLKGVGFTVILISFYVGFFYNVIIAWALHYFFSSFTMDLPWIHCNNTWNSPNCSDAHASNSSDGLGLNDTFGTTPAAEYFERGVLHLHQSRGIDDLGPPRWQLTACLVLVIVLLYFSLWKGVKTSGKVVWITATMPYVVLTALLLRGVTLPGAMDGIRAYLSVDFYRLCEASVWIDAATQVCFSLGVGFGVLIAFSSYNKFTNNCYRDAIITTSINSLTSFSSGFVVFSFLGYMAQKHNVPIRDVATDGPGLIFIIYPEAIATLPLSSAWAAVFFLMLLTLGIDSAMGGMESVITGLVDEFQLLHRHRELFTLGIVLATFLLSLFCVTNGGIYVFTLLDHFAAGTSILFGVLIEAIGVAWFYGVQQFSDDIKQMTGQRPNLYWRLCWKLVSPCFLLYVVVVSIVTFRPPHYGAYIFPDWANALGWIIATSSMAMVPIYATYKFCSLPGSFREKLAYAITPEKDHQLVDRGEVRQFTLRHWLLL

In the case of `CCCCC1NCCc2cc(Cl)c(O)cc21` (centres undefined), the Ki was 1210 nM on D(1A) dopamine receptor and 91 nM at D(2) dopamine receptor (read-out: Ki). Moreover, in the experiment filed under Rattus norvegicus, the fold change (FC) turned out to be 17. Further, the outcome in experiment [1] was inactive.

Take `CCCCC1NCCc2cc(Cl)c(OC)cc21` (centres undefined): the Ki on D(1A) dopamine receptor was 17300 nM; at D(2) dopamine receptor (read-out: pKi (converted)), 780 nM. In addition, the fold change (FC) in the experiment filed under Rattus norvegicus amounted to 20. In experiment [1], the result was inactive.

For the molecule `O=C(CCCN1CCC(O)(c2ccc(Cl)cc2)CC1)c1ccc(F)cc1`, the fold change (FC) in the experiment listed under Rattus norvegicus came out at 20.

For the molecule `CCCCC1c2cc(O)c(Cl)cc2CCN1C` (centres undefined), the Ki on D(1A) dopamine receptor is 1140 nM; on D(2) dopamine receptor (read-out: pKi (converted)) it was 395 nM. In addition, in the experiment filed under Rattus norvegicus, the fold change (FC) was found to be 2.3. Besides, the outcome in experiment [1] was inactive.

For `COc1cc2c(cc1Cl)CCNC2c1ccccc1` (centres undefined), the results for the Ki at D(1A) dopamine receptor and at D(2) dopamine receptor (read-out: pKi (converted)) were 6000 nM and 6140 nM, respectively. The fold change (FC) in the experiment filed under Rattus norvegicus worked out at 1.2. In addition, the result in experiment [1] was inactive.

As to `COc1cc2c(cc1Cl)CCNC2Cc1ccccc1` (centres undefined), the Ki on D(1A) dopamine receptor was 2360 nM; at D(2) dopamine receptor (read-out: pKi (converted)), 968 nM. In addition, the fold change (FC) in the experiment listed under Rattus norvegicus was 5. Further, the outcome in experiment [1] was inactive.

Turning to `Oc1cc2c(cc1Cl)CCNC2c1ccccc1` (centres undefined), the Ki on D(1A) dopamine receptor was 247 nM; at D(2) dopamine receptor (read-out: pKi (converted)), 1120 nM. For the same molecule, the fold change (FC) in the experiment filed under Rattus norvegicus was 0.2. Moreover, the result in experiment [1] was inactive.

`COc1cc2c(cc1Cl)CCN(C)C2c1ccccc1` (centres undefined): the values for the Ki on D(1A) dopamine receptor and at D(2) dopamine receptor (read-out: pKi (converted)) were 815 nM and 2140 nM, respectively. Further, the fold change (FC) in the experiment filed under Rattus norvegicus is 0.3. Further, in experiment [1], the outcome was inactive.
